Test results taken from ChEMBL document CHEMBL4431316, “New 6-Aminoquinoxaline Derivatives with Neuroprotective Effect on Dopaminergic Neurons in Cellular and Animal Parkinson Disease Models” (J Med Chem, 2016).
The source made the active and inactive calls. The rule behind the calls is not given here.

What was measured:
[1] = species on record: Rattus norvegicus; assay: (§1) Neuroprotective activity in Sprague-Dawley rat DA neuron death PD model assessed as survival of Th immunopositive cells at 50 uM after 10 days by immunofluorescence assay; format: functional
In short: (§2)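 Midbrain cultures in which DA neurons die spontaneously and selectively through a mechanism involving immature astrocytes and calcium dyshomeostasis. Compounds were present for 10 days in vitro, screened at 50 µM (100 µM for one analog) and retested at 10 µM. dbcAMP 1 mM served as reference. Surviving TH+ neurons were counted and expressed as % of corresponding untreated control cultures.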

[2] = tested on: Astrocyte; assay: Neuroprotective activity in Sprague-Dawley rat astrocytes assessed as [methyl-3H]thymidine incorporation at 10 to 50 uM after 8 days by liquid scintillation counting assay relative to control; format: functional
In short: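 Glial proliferation in midbrain cultures measured as [methyl-3H]-thymidine incorporation at 8 DIV, with test compound 10-50 µM. DbcAMP 1 mM as positive control. Expressed as % of control.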

[3] = tested on: Astrocyte; assay: Neuroprotective activity in Sprague-Dawley rat astrocytes assessed as effect on vimentin positive cell density and morphology at 10 uM by fluorescence microscopic method; format: functional, cell-based
In short: (§3)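 Midbrain cultures labelled for vimentin, a glial marker. Density and morphology of glial cells scored semi-quantitatively by fluorescence microscopy. Compounds tested at 10 and 50 µM, one at 100 µM; dbcAMP as reference.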

[4] = tested on: Astrocyte; assay: Neuroprotective activity in Sprague-Dawley rat astrocytes assessed as effect on vimentin positive cell density and morphology at 50 uM by fluorescence microscopic method; format: functional, cell-based; in short: as §3
[5] = (§4) Neuroprotective activity in Sprague-Dawley rat DA neuron death PD model assessed as survival of Th immunopositive cells at 10 uM after 10 days by immunofluorescence assay relative to control; format: functional; details: 240 h, read-out: Survival; in short: as §2
[6] = Neuroprotective activity in Sprague-Dawley rat DA neuron death PD model assessed as survival of Th immunopositive cells at 100 uM after 10 days by immunofluorescence assay relative to control; format: functional; details: 240 h, read-out: Survival; in short: as §2
[7] = species on record: Rattus norvegicus; assay: Antioxidant activity in Sprague-Dawley rat DA neuron assessed as reduction in ferrous iron-mediated neuron death at 5 uM; format: functional
In short: (§5)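 Midbrain cultures with DA cell death driven by a Fenton-type reaction, ferrous iron reacting with molecular oxygen in the medium (chronic oxidative stress). Test compound 1-10 µM; desferrioxamine 10 µM as positive control. Readout is DA neuron (TH+) survival. P < 0.05 vs control cultures.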

[8] = tested on: Astrocyte; assay: Neuroprotective activity in Sprague-Dawley rat astrocytes assessed as effect on vimentin positive cell density and morphology at 100 uM by fluorescence microscopic method; format: functional, cell-based; in short: as §3
[9] = species on record: Rattus norvegicus; assay: Antioxidant activity in Sprague-Dawley rat DA neuron assessed as reduction in ferrous iron-mediated neuron death at 10 uM; format: functional; in short: as §5
[10] = species on record: Rattus norvegicus; assay: as §4; format: functional; in short: as §2
[11] = as §1; format: functional; details: 240 h, read-out: Survival; in short: as §2
[12] = tested on: Astrocyte; assay: Neuroprotective activity in Sprague-Dawley rat astrocytes assessed as effect on vimentin positive cell density and morphology at 1 mM by fluorescence microscopic method; format: functional, cell-based; in short: as §3
[13] = Neuroprotective activity in Sprague-Dawley rat DA neuron death PD model assessed as survival of Th immunopositive cells at 1 mM after 10 days by immunofluorescence assay relative to control; format: functional; details: 240 h, read-out: Survival; in short: as §2
[14] = species on record: Rattus norvegicus; assay: Neuroprotective activity in Sprague-Dawley rat DA neuron death PD model assessed as increase in [2,5,6-3H]DA uptake at 1 mM after 10 days by liquid scintillation counting spectrometric analysis; format: functional
In short: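 Midbrain cultures in which DA neurons die spontaneously and selectively. Treated with test compound (10-50 µM) or dbcAMP (1 mM, reference) up to 10 DIV. Tritium-labeled DA uptake quantified as a marker of DA cell function and differentiation. Uptake rate per TH+ neuron also derived. *P < 0.05 vs control.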

SMILES	Activity [1]	also measured
Cc1nc2ccc(N)cc2nc1-c1ccc2ccccc2c1	inactive	
C#CCNc1ccc2nc(C)c(-c3ccc(C)cc3)nc2c1	inactive	Activity [2]: inactive
C#CCNc1ccc2nc(C)c(-c3ccc(Cl)c(Cl)c3)nc2c1	inactive	Activity [2]: inactive
C#CCNc1ccc2ncc(-c3ccc(F)cc3)nc2c1	Active	Activity [3]: inactive; Activity [4]: Active
C#CCNc1ccc2nc(C)c(-c3ccc(F)cc3)nc2c1	Active	
COc1ccc(-c2nc3cc(N)ccc3nc2C)cc1OC	inactive	
Cc1nc2ccc(N)cc2nc1-c1ccc(Cl)cc1	inactive	
Nc1ccc2ncc(-c3ccc(F)cc3)nc2c1	Active	Activity [3]: inactive; Activity [4]: inactive; viability at 10 µM [5]: 144%
COc1ccc(C#Cc2cnc3ccc(N)cc3n2)cc1	inactive	
C#CCNc1ccc2nc(C)c(-c3ccccc3)nc2c1Br	Active	
C#CCNc1ccc2ncc(-c3ccccc3)nc2c1	Active	Activity [3]: inactive; Activity [4]: Active; viability at 10 µM [5]: 212%
Nc1ccc2ncc(-c3cnc4ccccc4c3)nc2c1	Active	
Cc1nc2ccc(N)cc2nc1-c1ccccc1		Activity [3]: inactive; viability at 100 µM [6]: 199%; Activity [7]: Active; Activity [8]: Active
Nc1ccc2ncc(-c3cccnc3)nc2c1	Active	
Cc1nc2ccc(N)cc2nc1C	inactive	
CC(=O)N(O)CCCCCNC(=O)CCC(=O)N(O)CCCCCNC(=O)CCC(=O)N(O)CCCCCN		Activity [9]: Active
COc1cc(-c2cnc3ccc(N)cc3n2)cc(OC)c1OC	Active	Activity [10]: inactive
C#CCNc1ccc2nc(C)c(-c3ccc4ccccc4c3)nc2c1	inactive	Activity [2]: inactive
Nc1ccc2nc(-c3ccccc3)cnc2c1		Activity [3]: inactive; Activity [4]: inactive; viability at 10 µM [5]: 134%; viability at 50 µM [11]: 187%
C#CCNc1ccc2nc(C)c(-c3ccccc3)nc2c1	Active	

SMILES	Activity [1]	also measured
C#CCNc1ccc2nc(C)c(-c3cc(OC)c(OC)c(OC)c3)nc2c1		Activity [2]: inactive
Cc1ccc(-c2nc3cc(N)ccc3nc2C)cc1	inactive	
Cc1nc2ccc(N)c(Cl)c2nc1-c1ccccc1	Active	
C#CCNc1ccc2nc(C)c(-c3ccc(OC)cc3)nc2c1		Activity [2]: inactive
Cc1nc2ccc(N)cc2nc1-c1ccc(Cl)c(Cl)c1	Active	
CCCC(=O)Nc1ncnc2c1ncn2[C@@H]1O[C@@H]2COP(=O)(O)O[C@H]2[C@H]1OC(=O)CCC [BUCLADESINE]		Activity [12]: Active; viability at 1000 µM [13]: 225%; Activity [14]: Active
Nc1ccc2ncc(-c3ccc4ccccc4c3)nc2c1	Active	
Nc1ccc2ncc(-c3cccc4ccccc34)nc2c1	Active	
Nc1ccc2ncc(-c3cccc(O)c3)nc2c1	Active	Activity [10]: inactive
Cc1nc2cc(Br)c(N)c(Cl)c2nc1-c1ccccc1	inactive	
COc1ccc(-c2nc3cc(N)ccc3nc2C)cc1	inactive	
COc1ccc(-c2nc3cc(N)ccc3nc2-c2ccccc2)cc1	inactive	
Nc1ccc2ncc(Cl)nc2c1	Active	
C#CC(C)(C)Nc1ccc2nc(C)c(-c3ccccc3)nc2c1	inactive	Activity [2]: inactive
Cc1nc2ccc(N)cc2nc1-c1ccc(F)cc1	Active	
Cc1nc2ccc(N)cc2nc1-c1ccc(-c2ccccc2)cc1	inactive	
Cc1nc2ccc(N)c(Br)c2nc1-c1ccccc1	Active	Activity [10]: inactive
C#CCNc1ccc2nc(C)c(-c3ccc(Cl)cc3)nc2c1	inactive	Activity [2]: inactive
C#Cc1cnc2ccc(N)cc2n1	inactive	
